The source made the active and inactive calls. The rule behind the calls is not given here.
How the values were obtained:
[1] = target: T1, GABA-A receptor; anion channel (Bos taurus) (UniProt P10063+P08220+P20237+P08219+P10064+P22300); test: Inhibition of […] [3H]- Ro.15-1788 binding to benzodiazepine receptors in bovine brain membrane.; format: cell membranes
[2] = target: GABA-A receptor; anion channel; test: Displacement of [3H]- Ro.15-1788 from GABA-A central Benzodiazepine receptor (BzR) of Bovine cerebral cortex membrane; format: tissue-based, Bos taurus
[3] = target: T1, GABA-A receptor; anion channel (Bos taurus); test: Relative binding to GABA-A receptor in the presence and absence of GABA (GABA shift), Ki(-GABA)/Ki(+GABA); format: protein-complex assay
Outline: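 Bovine brain membranes, frozen-thawed and washed in 50 mM Tris-citrate pH 7.4, used for displacement of radiolabeled antagonist [3H]Ro 15-1788. Ki reported as mean ± SEM of three determinations. GABA ratio taken as Ki without GABA divided by Ki with GABA.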

[4] = target: T1, GABA-A receptor; anion channel (Bos taurus); test: (§1) Inhibition of [35S]-TBPS binding to GABA-A central Benzodiazepine Receptor of bovine cerebral cortex membranes; format: tissue-based; set-up: concentration or dose not given beside the values; settings: concentration not given here
Outline: (§2)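 [35S]TBPS binding run in the presence of GABA with compounds at 0.5 μM, on bovine brain membranes washed in Tris-citrate pH 7.4. […] Mean ± SE of three separate experiments.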

Mus musculus [5] = test: Dose required to antagonise the convulsant action of PTZ (80 mg/kg, sc) in 50% mice; No effect at a highest dose of 30 mg/kg; format: functional, organism-based; set-up: dose 30 mg/kg
Mus musculus [6] = test: Antagonism of Diazepam (2.5 mg/kg, ip) anticonvulsant effect in mice treated with PTZ (80 mg/kg, sc); format: functional
Outline: (§3)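 Mice; anticonvulsant value is the dose protecting 50% of animals from convulsions caused by PTZ 80 mg/kg sc; diazepam antagonism measured as dose reversing the anticonvulsant effect of diazepam 2.5 mg/kg ip in mice given PTZ 80 mg/kg sc. Top test dose 250 mg/kg; means of at least three determinations (≤20% between-experiment difference).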

Mus musculus [7] = test: Proconvulsant action measured as the dose required to induce convulsions in 50% of mice that had been previously given a subconvulsant dose of PTZ (40 mg/kg, sc); format: functional
Outline: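 Proconvulsant test in mice pretreated with subconvulsant PTZ 40 mg/kg sc; value is the dose inducing convulsions in 50% of animals. Highest test dose 250 mg/kg; means of at least three determinations, ≤20% difference between experiments.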

Mus musculus [8] = test: Proconvulsant action measured as the dose required to induce convulsions in 50% of mice that had been previously given a subconvulsant dose of PTZ (40 mg/kg, sc); No effect at a highest dose of 100 mg/kg; format: functional, organism-based; set-up: dose 100 mg/kg
Mus musculus [9] = test: Dose required to antagonise the convulsant action of PTZ (80 mg/kg, sc) in 50% mice; No effect at a highest dose of 100 mg/kg; format: functional, organism-based; set-up: dose 100 mg/kg
Mus musculus [10] = test: Dose required to antagonise the convulsant action of PTZ (80 mg/kg, sc) in 50% mice; No effect at a highest dose of 250 mg/kg; format: functional, organism-based; set-up: dose 250 mg/kg
Mus musculus [11] = test: Proconvulsant action measured as the dose required to induce convulsions in 50% of mice that had been previously given a subconvulsant dose of PTZ (40 mg/kg, sc); No effect at a highest dose of 250 mg/kg; format: functional, organism-based; set-up: dose 250 mg/kg
Outline: (§4)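 Mice pretreated with a subconvulsant PTZ dose of 40 mg/kg sc. The dose inducing convulsions in 50% of animals was determined, with compounds tested up to 250 mg/kg. Values are means of at least three determinations, with ≤20% variation between experiments.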

Mus musculus [12] = test: Antagonism of Diazepam (2.5 mg/kg, ip) anticonvulsant effect in mice treated with PTZ (80 mg/kg, sc), No effect to 250 mg/kg dose; format: functional, organism-based; set-up: dose 250 mg/kg
Outline: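 Mice received diazepam 2.5 mg/kg ip plus convulsant PTZ 80 mg/kg sc. The dose of test compound that antagonizes the anticonvulsant effect of diazepam was determined, with a highest dose of 250 mg/kg. Values are means of at least three determinations.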

Mus musculus [13] = test: Proconvulsant action measured as the dose required to induce convulsions in 50% of mice that had been previously given a subconvulsant dose of PTZ (40 mg/kg, sc); No effect at a hieghst dose of 250 mg/kg; format: functional, organism-based; set-up: dose 250 mg/kg; outline: as §4
Mus musculus [14] = test: Dose required by the compound in vivo to antagonise the convulsant action of PTZ (80 mg/kg, sc) in 50 % mice; format: functional; outline: as §3
[15] = target: T1, GABA-A receptor; anion channel (Bos taurus); test: as §1; format: tissue-based; settings: concentration not given here; outline: as §2

SMILES | inhibition [1] | Ki [2] | GABA ratio [3] | inhibition [4] | also measured
Cc1nnc2nc3ccccc3n2c1O | 26% | – | – | – | –
COc1ccc(-c2nnc3n(C)c4ccccc4n3c2=O)cc1 | 53% | – | – | – | –
Cc1ccc(-c2nnc3nc4ccccc4n3c2O)s1 | 83% | 115 nM | 0.96 | – | –
Cn1c2ccccc2n2c(=O)c(-c3cccs3)nnc12 | 63% | – | – | – | –
Cn1c2ccccc2n2c(=O)c(-c3ccc(Cl)cc3)nnc12 | 30% | – | – | – | –
O=C1CN=C(c2ccccc2Cl)c2cc([N+](=O)[O-])ccc2N1 | – | – | – | 100% | –
COc1ccc(-c2nnc3nc4ccccc4n3c2O)cc1OC | 17% | – | – | – | –
Oc1c(-c2ccc(Cl)cc2)nnc2nc3ccccc3n12 | 34% | – | – | – | –
Oc1c(-c2ccco2)nnc2nc3ccccc3n12 | 93% | 56 nM | 0.98 | 25% | –
Cn1c2ccccc2n2c(=O)c(-c3ccco3)nnc12 | 68% | – | – | – | –
Oc1c(-c2ccsc2)nnc2nc3ccccc3n12 | 85% | 107 nM | 1.2 | – | –
COC(=O)c1cc2c(cn1)[nH]c1ccccc12 [BETA-CCM] | – | – | – | – | NE (Mus musculus [5]): inactive; Diazepam antagonism (Mus musculus [6]): 0.02; Proconvulsant action (Mus musculus [7]): 19.4
Oc1ccc(-c2nnc3nc4ccccc4n3c2O)cc1O | 99% | 170 nM | 1.2 | – | –
CCOC(=O)c1ncn2c1CN(C)C(=O)c1cc(F)ccc1-2 [FLUMAZENIL] | – | 0.09 nM | 0.9 | 15% | NE (Mus musculus [8]): inactive; NE (Mus musculus [9]): inactive; Diazepam antagonism (Mus musculus [6]): 0.3
Oc1c(-c2ccccc2)nnc2nc3ccccc3n12 | 97% | 53 nM | 1.2 | 35% | NE (Mus musculus [10]): inactive; NE (Mus musculus [11]): inactive; NE (Mus musculus [12]): inactive
Oc1ccc(-c2nnc3nc4ccccc4n3c2O)cc1 | 99% | 74 nM | 0.87 | 15% | –
COc1ccc(-c2nnc3nc4ccccc4n3c2O)cc1 | 89% | 44 nM | 1.25 | 5% | NE (Mus musculus [13]): inactive; NE (Mus musculus [10]): inactive; NE (Mus musculus [12]): inactive
Cc1ccc(-c2nnc3nc4ccccc4n3c2O)cc1 | 56% | – | – | – | –
Oc1cnnc2nc3ccccc3n12 | 11% | – | – | – | –
CN1C(=O)CN=C(c2ccccc2)c2cc(Cl)ccc21 [DIAZEPAM] | – | – | – | – | ED50 (Mus musculus [14]): 0.4 mg/kg
Cn1c2ccccc2n2c(=O)c(-c3ccccc3)nnc12 | 92% | 860 nM | 1.7 | 66% | ED50 (Mus musculus [14]): 60 mg/kg; NE (Mus musculus [11]): inactive; NE (Mus musculus [12]): inactive
Oc1c(-c2cccs2)nnc2nc3ccccc3n12 | 99% | 13 nM | 0.97 | – | NE (Mus musculus [10]): inactive; NE (Mus musculus [11]): inactive; NE (Mus musculus [12]): inactive; inhibition [15]: 28%

Reference: ChEMBL document CHEMBL1133176, “3-Aryl-[1,2,4]triazino[4,3-a]benzimidazol-4(10H)-ones: tricyclic heteroaromatic derivatives as a new class of benzodiazepine receptor ligands” (J Med Chem, 2000)
